Test results as given in ChEMBL document CHEMBL1130349, “Synthesis and structure-activity relationships of a new model of arylpiperazines. 3.1 2-[omega-(4-arylpiperazin-1-yl)alkyl]perhydropyrrolo- [1,2-c]imidazoles and -perhydroimidazo[1,5-a]pyridines: study of the influence of the terminal amide fragment on 5-HT1A affinity/selectivity” (J Med Chem, 1997).

Tests used:
[1] = target: T1, Alpha-1A adrenergic receptor (Rattus norvegicus, UniProt P43140); experiment: Binding affinities against Alpha-1 adrenergic receptor (alpha1 adrenoceptor) using [3H]prazosin as radioligand in rat cerebral cortex membrane; assay type: cell membranes
T1 sequence (P43140 whole entry): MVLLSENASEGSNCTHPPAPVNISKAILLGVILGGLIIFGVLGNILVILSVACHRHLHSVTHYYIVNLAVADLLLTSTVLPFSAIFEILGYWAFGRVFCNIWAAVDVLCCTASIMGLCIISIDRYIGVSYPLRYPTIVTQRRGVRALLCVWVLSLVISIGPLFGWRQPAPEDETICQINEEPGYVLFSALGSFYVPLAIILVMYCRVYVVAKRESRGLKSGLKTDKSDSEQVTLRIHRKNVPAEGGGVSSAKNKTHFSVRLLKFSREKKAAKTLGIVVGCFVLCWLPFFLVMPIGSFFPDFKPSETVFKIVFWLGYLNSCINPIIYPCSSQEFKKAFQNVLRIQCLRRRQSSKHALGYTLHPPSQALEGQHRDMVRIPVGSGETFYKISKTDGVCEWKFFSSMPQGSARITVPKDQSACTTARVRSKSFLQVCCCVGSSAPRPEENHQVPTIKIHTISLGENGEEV
Procedure, shortened: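 Radioligand binding run by a cited earlier method; values are means ± SEM of two to four experiments, each in triplicate.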

[2] = Selectivity ratio of serotonin and alpha receptor; design: reference not given here
[3] = target: T2, 5-hydroxytryptamine receptor 1A (Rattus norvegicus, UniProt P19327); experiment: Binding affinities against 5-hydroxytryptamine 1A receptor using [3H]8-OH-DPAT as radioligand in rat cerebral cortex membrane; assay type: cell membranes
T2 sequence (P19327 whole entry): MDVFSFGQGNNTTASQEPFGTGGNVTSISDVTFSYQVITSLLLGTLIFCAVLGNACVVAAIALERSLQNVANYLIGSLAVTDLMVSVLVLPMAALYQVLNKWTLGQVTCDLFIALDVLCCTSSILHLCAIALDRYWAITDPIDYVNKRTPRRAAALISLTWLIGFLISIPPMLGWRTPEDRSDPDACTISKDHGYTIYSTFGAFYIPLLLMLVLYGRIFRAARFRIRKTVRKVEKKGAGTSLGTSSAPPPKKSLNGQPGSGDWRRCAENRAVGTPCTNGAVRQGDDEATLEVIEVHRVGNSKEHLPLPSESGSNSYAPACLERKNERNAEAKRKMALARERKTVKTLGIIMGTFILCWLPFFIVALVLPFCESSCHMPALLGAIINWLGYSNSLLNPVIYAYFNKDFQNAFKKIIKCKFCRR
Procedure, shortened: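 Rat cerebral cortex homogenised in ice-cold 50 mM Tris-HCl (pH 7.7), washed twice, preincubated 10 min at 37 °C. Membranes (~1 mg protein) incubated 15 min at 37 °C with 0.6 nM [3H]-8-OH-DPAT across several competitor concentrations. Nonspecific binding defined by 10 μM 5-HT. Two to four experiments, each in triplicate.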

Row | SMILES | Ki [1] [nM] | Ki ratio [2] | Ki [3] [nM]
1 | O=C1C2CCCCN2C(=O)N1CCCCN1CCN(c2cccc(C(F)(F)F)c2)CC1 (stereo not given) | 72.4 | 7.3 | 
2 | O=C1C2CCCCN2C(=O)N1CCCN1CCN(c2cccc(C(F)(F)F)c2)CC1 (stereo not given) | 90.4 | 15.9 | 
3 | FC(F)(F)c1cccc(N2CCN(CCCN3CC4CCCN4C3)CC2)c1 (stereo not given) | 363 | 12.5 | 29.1
4 | COc1ccccc1N1CCN(CCCCN2CC3CCCN3C2)CC1 (stereo not given) | 72.6 | 4.1 | 17.5
5 | O=C1C2CCCN2C(=O)N1CCCCN1CCN(c2cccc(C(F)(F)F)c2)CC1 (stereo not given) | 64.9 | 27 | 
6 | Clc1cccc(N2CCN(CCCCN3CC4CCCCN4C3)CC2)c1 (stereo not given) | 64.3 | 2.6 | 24.3
7 | FC(F)(F)c1cccc(N2CCN(CCCCN3CC4CCCN4C3)CC2)c1 (stereo not given) | 240 | 19.5 | 12.3
8 | O=C1C2CCCN2C(=O)N1CCCN1CCN(c2cccc(C(F)(F)F)c2)CC1 (stereo not given) | 109 | 28.7 | 
9 | FC(F)(F)c1cccc(N2CCN(CCCCN3CC4CCCCN4C3)CC2)c1 (stereo not given) | 115 | 7.5 | 15.3
10 | FC(F)(F)c1cccc(N2CCN(CCCN3CC4CCCCN4C3)CC2)c1 (stereo not given) | 278 | 11.4 | 24.3
11 | Clc1cccc(N2CCN(CCCCN3CC4CCCN4C3)CC2)c1 (stereo not given) | 64.9 | 2.3 | 28.1
12 | COc1ccccc1N1CCN(CCCN2CC3CCCN3C2)CC1 (stereo not given) | 323 | 26 | 12.2
13 | COc1ccccc1N1CCN(CCCN2CC3CCCCN3C2)CC1 (stereo not given) | 218 | 15.7 | 13.9

The next molecules have a lower Ki [1] than those just listed; values first:

Row | Ki [1] [nM] | Ki ratio [2] | SMILES | Ki [3] [nM]
14 | 45 | 8.8 | COc1ccccc1N1CCN(CCCCN2CC3CCCCN3C2)CC1 (stereo not given) | 5.1
15 | 12.1 | 1.7 | O=C1C2CCCCN2C(=O)N1CCCCN1CCN(c2cccc(Cl)c2)CC1 (stereo not given) | 
16 | 3.1 | 0.7 | COc1ccccc1N1CCN(CCCN2C(=O)C3CCCN3C2=O)CC1 (stereo not given) | 
17 | 8.3 | 1.5 | COc1ccccc1N1CCN(CCCCN2C(=O)C3CCCN3C2=O)CC1 (stereo not given) | 
18 | 8.6 | 1 | COc1ccccc1N1CCN(CCCCN2C(=O)C3CCCCN3C2=O)CC1 (stereo not given) | 
19 | 9.9 | 2.4 | COc1ccccc1N1CCN(CCCN2C(=O)C3CCCCN3C2=O)CC1 (stereo not given) | 
20 | 9.6 | 0.8 | O=C1C2CCCN2C(=O)N1CCCCN1CCN(c2cccc(Cl)c2)CC1 (stereo not given) | 
